Laboratory results taken from ChEMBL document CHEMBL1144782, “Isoindolo[2,1-a]quinoxaline derivatives, novel potent antitumor agents with dual inhibition of tubulin polymerization and topoisomerase I” (2008).

How the values were obtained:
Assay type in all cases: functional
U-251 = assay: Antitumor activity against human U251 cells
Summary of the method: (§1)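 NCI 60-cell-line screen. Parameters were GI50 (50% net growth inhibition), TGI and LC50, each reported as –log molar concentration. Where an effect was not reached within the tested range, the highest tested concentration was used in the calculation.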

CCRF-CEM [1] = assay: Growth inhibition of human vinblastine-resistant CEM cells after 72 hrs by MTT assay
Summary of the method: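 Growth inhibition by MTT after 72 h incubation. Resistant sublines: LoVoDoxo and MCF-7 MDR were kept in 0.1 µg/mL doxorubicin; CEMVbl-100 was selected against vinblastine. GI50 given as mean ± SEM of three independent experiments. Resistance index is resistant-line GI50 over parental GI50.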

IGROV-1 = assay: Antitumor activity against human IGROV1 cells
Summary of the method: (§2)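 Run by the NCI in its in vitro disease-oriented screen of about 60 human tumour cell lines. For each line it reports pGI50 (50% net growth inhibition), pTGI (total growth inhibition) and pLC50 (50% net cell death), each as –log molar concentration. Where an effect was not reached within the tested range, the highest tested concentration was used.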

HOP-92 = assay: Antitumor activity against human HOP92 cells; summary of the method: as §2
T47D = assay: Antitumor activity against human T47D cells; summary of the method: as §1
SK-MEL-5 = assay: Antitumor activity against human SKMEL5 cells; summary of the method: as §2
SR = assay: Antitumor activity against human SR cells; summary of the method: as §1
MDA-MB-435 = assay: Antitumor activity against human MDA-MB-435 cells; summary of the method: as §2
NCI-H460 = assay: Cell viability against human NCI-H460 cells at 10 uM
SK-MEL-28 = assay: Antitumor activity against human SKMEL28 cells; summary of the method: as §2
SNB-19 = assay: Antitumor activity against human SNB19 cells; summary of the method: as §2
KM12 = assay: Antitumor activity against human KM12 cells; summary of the method: as §2
NCI-H23 = assay: Antitumor activity against human NCI-H23 cells; summary of the method: as §2
OVCAR-8 = assay: Antitumor activity against human OVCAR8 cells; summary of the method: as §2
NCI-H522 = assay: Antitumor activity against human NCI-H522 cells; summary of the method: as §2
SF-295 = assay: Antitumor activity against human SF295 cells; summary of the method: as §2
Hs-578T = assay: Antitumor activity against human HS578T cells; summary of the method: as §2
MCF7 = assay: Antitumor activity against human MCF7 cells; summary of the method: as §2
SF-539 = assay: Antitumor activity against human SF539 cells; summary of the method: as §2
HCC 2998 = assay: Antitumor activity against human HCC2998 cells; summary of the method: as §2
RPMI-8226 = assay: Antitumor activity against human RPMI8226 cells; summary of the method: as §2
SF-268 [2] = assay: Cell viability against human SF268 cells at 10 uM
RXF 393 = assay: Antitumor activity against human RXF393 cells; summary of the method: as §2
HCT-116 = assay: Antitumor activity against human HCT116 cells; summary of the method: as §2
LOX IMVI = assay: Antitumor activity against human LOXIMVI cells; summary of the method: as §2
[3] = Antitumor activity against human […] cells; summary of the method: as §2
SF-268 [4] = assay: Antitumor activity against human SF268 cells; summary of the method: as §2
M14 = assay: Antitumor activity against human M14 cells; summary of the method: as §2
SK-OV-3 = assay: Antitumor activity against human SKOV3 cells; summary of the method: as §2
MOLT-4 = assay: Antitumor activity against human MOLT4 cells; summary of the method: as §2
A498 = assay: Antitumor activity against human A498 cells; summary of the method: as §2
CCRF-CEM [5] = assay: Resistance index, Ratio of GI50 for human vinblastine-resistant CEM cells to GI50 for human CEM cells
ACHN = assay: Antitumor activity against human ACHN cells; summary of the method: as §2
UACC-62 = assay: Antitumor activity against human UACC62 cells; summary of the method: as §1
A549 = assay: Antitumor activity against human A549 cells; summary of the method: as §2
UACC-257 = assay: Antitumor activity against human UACC257 cells; summary of the method: as §1
CAKI-1 = assay: Antitumor activity against human CAKI1 cells; summary of the method: as §2
OVCAR-4 = assay: Antitumor activity against human OVCAR4 cells; summary of the method: as §2
OVCAR-5 = assay: Antitumor activity against human OVCAR5 cells; summary of the method: as §2
[6] = read-out: Log LC50 (the source's name) (converted)

Work on `O=c1[nH]c2cc(Cl)c(Cl)cc2n2cc3ccccc3c12` yielded a GI50 (U-251) of 16.2 µM, a CC50 (U-251; [6]) of 55 µM and a TGI (U-251; read-out: pTGI (converted)) of 30.2 µM. It also gave a GI50 (CCRF-CEM [1]) of 1.9 µM, a GI50 (IGROV-1) of 17.4 µM and a CC50 (IGROV-1; [6]) of 56.2 µM. For the same compound, the TGI (IGROV-1; read-out: pTGI (converted)) was 30.9 µM, the GI50 (HOP-92) was 18.2 µM and the LC50 (HOP-92) was 66.1 µM. For the same compound, the TGI (HOP-92; read-out: pTGI (converted)) was 34.7 µM, the GI50 (T47D) was 30.9 µM and the LC50 (T47D) was over 100 µM. For the same compound, the TGI (T47D; read-out: pTGI (converted)) was 75.9 µM, the GI50 (SK-MEL-5) was 20 µM and the LC50 (SK-MEL-5) was 87.1 µM. It also gave a TGI (SK-MEL-5; read-out: pTGI (converted)) of 41.7 µM, a GI50 (SR) of 17.4 µM and an LC50 (SR) of 87.1 µM. It also gave a TGI (SR; read-out: pTGI (converted)) of 38.9 µM, a GI50 (MDA-MB-435) of 17 µM and an LC50 (50% net cell death) (MDA-MB-435) of 55 µM. It also gave a TGI (MDA-MB-435; read-out: pTGI (converted)) of 30.2 µM, an Activity (NCI-H460) of 0% and a GI50 (SK-MEL-28) of 33.1 µM. It also gave a CC50 (SK-MEL-28; [6]) of over 100 µM, a TGI (SK-MEL-28; read-out: pTGI (converted)) of over 100 µM and a GI50 (SNB-19) of 21.9 µM. The CC50 (SNB-19; [6]) was over 100 µM, the TGI (SNB-19; read-out: pTGI (converted)) was 56.2 µM and the GI50 (KM12) was 17.4 µM. For the same compound, the LC50 (50% net cell death) (KM12) was 56.2 µM, the TGI (KM12; read-out: pTGI (converted)) was 30.9 µM and the GI50 (NCI-H23) was 17.4 µM. For the same compound, the LC50 (50% net cell kill) (NCI-H23) was 56.2 µM, the TGI (NCI-H23; read-out: pTGI (converted)) was 30.9 µM and the GI50 (OVCAR-8) was 18.6 µM. It also gave an LC50 (50% net cell death) (OVCAR-8) of 57.5 µM, a TGI (OVCAR-8; read-out: pTGI (converted)) of 32.4 µM and a GI50 (NCI-H522) of 10.2 µM. The CC50 (NCI-H522; [6]) was 93.3 µM, the TGI (NCI-H522; read-out: pTGI (converted)) was 30.9 µM and the GI50 (SF-295) was 16.2 µM. For the same compound, the CC50 (SF-295; [6]) was 55 µM, the TGI (SF-295; read-out: pTGI (converted)) was 30.2 µM and the GI50 (Hs-578T) was 20 µM. It also gave a CC50 (Hs-578T; [6]) of over 100 µM, a TGI (Hs-578T; read-out: pTGI (converted)) of 52.5 µM and a GI50 (MCF7) of 21.4 µM. For the same compound, the LC50 (50% net cell kill) (MCF7) was 72.4 µM, the TGI (MCF7; read-out: pTGI (converted)) was 39.8 µM and the GI50 (SF-539) was 19.1 µM. For the same compound, the LC50 (50% net cell kill) (SF-539) was 81.3 µM, the TGI (SF-539; read-out: pTGI (converted)) was 39.8 µM and the GI50 (HCC 2998) was 0.813 µM. It also gave an LC50 (HCC 2998) of 43.7 µM, a TGI (HCC 2998; read-out: pTGI (converted)) of 18.6 µM and a GI50 (RPMI-8226) of 22.4 µM. It also gave a CC50 (RPMI-8226; [6]) of over 100 µM, a TGI (RPMI-8226; read-out: pTGI (converted)) of 49 µM and an Activity (SF-268 [2]) of 13%. It also gave a GI50 (RXF 393) of 17.4 µM, a CC50 (RXF 393; [6]) of 56.2 µM and a TGI (RXF 393; read-out: pTGI (converted)) of 30.9 µM. It also gave a GI50 (HCT-116) of 20.9 µM, an LC50 (HCT-116) of 58.9 µM and a TGI (HCT-116; read-out: pTGI (converted)) of 35.5 µM. It also gave a GI50 (LOX IMVI) of 17.4 µM, an LC50 (50% net cell kill) (LOX IMVI) of 56.2 µM and a TGI (LOX IMVI; read-out: pTGI (converted)) of 30.9 µM. It also gave a GI50 [3] of 17.4 µM, an LC50 [3] of 61.7 µM and a TGI ([3]; read-out: pTGI (converted)) of 32.4 µM. It also gave a GI50 (SF-268 [4]) of 24 µM, a CC50 (SF-268 [4]; [6]) of 75.9 µM and a TGI (SF-268 [4]; read-out: pTGI (converted)) of 42.7 µM. The GI50 (M14) was 22.9 µM, the CC50 (M14; [6]) was 69.2 µM and the TGI (M14; read-out: pTGI (converted)) was 39.8 µM. It also gave a GI50 (SK-OV-3) of 18.2 µM, an LC50 (50% net cell kill) (SK-OV-3) of 61.7 µM and a TGI (SK-OV-3; read-out: pTGI (converted)) of 33.1 µM. It also gave a GI50 (MOLT-4) of 18.6 µM, an LC50 (MOLT-4) of 72.4 µM and a TGI (MOLT-4; read-out: pTGI (converted)) of 37.2 µM. For the same compound, the GI50 (A498) was 15.8 µM, the CC50 (A498; [6]) was 56.2 µM and the TGI (A498; read-out: pTGI (converted)) was 30.2 µM. The RatioGI50 (CCRF-CEM [5]) was 0.86, the GI50 (ACHN) was 15.5 µM and the LC50 (50% net cell kill) (ACHN) was 53.7 µM. It also gave a TGI (ACHN; read-out: pTGI (converted)) of 28.8 µM, a GI50 (UACC-62) of 16.6 µM and an LC50 (UACC-62) of 55 µM. The TGI (UACC-62; read-out: pTGI (converted)) was 30.2 µM, the GI50 (A549) was 19.1 µM and the CC50 (A549; [6]) was 63.1 µM. It also gave a TGI (A549; read-out: pTGI (converted)) of 34.7 µM, a GI50 (UACC-257) of 20.4 µM and an LC50 (UACC-257) of over 100 µM. For the same compound, the TGI (UACC-257; read-out: pTGI (converted)) was 49 µM, the GI50 (CAKI-1) was 20.4 µM and the LC50 (CAKI-1) was 58.9 µM. For the same compound, the TGI (CAKI-1; read-out: pTGI (converted)) was 34.7 µM, the GI50 (OVCAR-4) was 20.4 µM and the LC50 (50% net cell kill) (OVCAR-4) was over 100 µM. For the same compound, the TGI (OVCAR-4; read-out: pTGI (converted)) was 50.1 µM, the GI50 (OVCAR-5) was 17 µM and the LC50 (50% net cell death) (OVCAR-5) was 55 µM. For the same compound, the TGI (OVCAR-5; read-out: pTGI (converted)) was 30.9 µM.
